Consider 7 molecules from ChEMBL document CHEMBL1124103, “Potential antitumor agents. 56. "Minimal" DNA-intercalating ligands as antitumor drugs: phenylquinoline-8-carboxamides” (J Med Chem, 1988).

Series [1] can be described thus: Ionization constant of chromophore measured by UV spectroscopy in 20% dimethylformamide. Type of series: physicochemical. Summed up:
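Chromophore pKa measured by UV spectroscopy in 20% dimethylformamide.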

Series [2] deals with Nucleic Acid. The series is described as follows: Displacement of ethidium from poly(dA/T) or poly(dG/C)-DNA. The format is nucleic-acid assay. The procedure, abridged:
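Association constants (M⁻¹) for binding to poly[d(AT)] and poly[d(GC)] measured by ethidium displacement, assuming ligand and ethidium compete for intercalation sites; reported as log K.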

The test system of series [3] is L1210. The series is described as follows: Compound concentration that reduces cell growth of L1210 leukemia cultures to 50% of controls after 70h. Type of series: functional, cell-based. Particulars: Mus musculus, L1210, 70 h.
The species entered for series [4] is Mus musculus. Nature of the series: Percentage increase in lifespan of treated animals(at the optimal dose) compared to controls. Average lifespan of control animals was 11 days (P388). The format is functional.
The test system of series [5] is Mus musculus. Nature of the series: Optimal dose administered intraperitoneally on days 1,5 and 9 after intraperitoneal inoculation of P388 leukemia cells. The format is functional.
Series [6] relates to Mus musculus. Nature of the series: Optimal dose administered intraperitoneally on days 5,9 and 13 after intravenous inoculation of lewis lung carcinoma cells. Type of series: functional.
For series [7], the system named is Mus musculus. Nature of the series: Percentage increase in lifespan of treated animals(at 100 mg/kg optimal dose) compared to controls. Average lifespan of control animals was 17 days (Lewis lung carcinoma cells).
Series [8] is filed under the species Mus musculus. The series is described as follows: Percentage increase in lifespan of treated animals(at the optimal dose) compared to controls. Average lifespan of control animals was 17 days (Lewis lung carcinoma cells). The format is functional.

Values joined by “and” are separate entries in the source; they are usually repeats but may differ in a detail not shown here. Identical values can stand only once. A value given as a limit tells only on which side of the number the result lay.

Turning to `CN(C)CCNC(=O)c1cccc2ccc(-c3ccccc3)nc12`, in series [1], the pKa turned out to be 2.75. Also, the Log K in series [2] was 5.97 and 5.92. This molecule also came in with an IC50 in series [3] of 1300 nM. The ILS max in series [4] stood at 91%; in series [7], 70%. For the same molecule, the OD in series [5] and in series [6] was 100 mg/kg each time.
`CN(C)CCNC(=O)c1cc(-c2ccccc2)cc2cccnc12` gave a pKa in series [1] of 2.93. In series [2], the Log K is 6.12 and 5.96. The concentration for half-maximal inhibition (IC50) in series [3] turned out to be 910 nM. The results for the ILSmax in series [4] and in series [8] were 29 and 31, respectively. The figures for the OD in series [5] and in series [6] were 65 mg/kg and 100 mg/kg, respectively.
In the case of `CN(C)CCNC(=O)c1cccc2cccnc12`, the Log K in series [2] is 5.12 and 5.17. Also, in series [3], the half-maximal inhibitory concentration (IC50) was greater than 25000 nM. This molecule had an ILS max in series [4] of less than 20%. The same molecule yielded an OD in series [5] of 100 mg/kg.
`CN(C)CCNC(=O)c1cccc2cc3ccccc3nc12`: in series [4], the ILS max stood at 91%. For the same molecule, the OD in series [5] was determined as 66 mg/kg; in series [6] it was 100 mg/kg.
`CN(C)CCNC(=O)c1cccc2cc(-c3ccccc3)cnc12`: the pKa in series [1] was 2.58. In series [2], the Log K is 5.68 and 5.7. Also, it took 2600 nM to reach half-maximal inhibition in series [3] (IC50). The ILS max in series [4] is on record as 27%; in series [8], less than 40%. The OD in series [5] and in series [6] was 100 mg/kg each time.
For `CN(C)CCNC(=O)c1ccc(-c2ccccc2)c2cccnc12`, the pKa in series [1] worked out at 3.13. Further, the Log K in series [2] was 4.74 and 4.79. The same molecule registered an IC50 in series [3] of 13700 nM. In series [4], this molecule showed an ILS max of less than 20%. Also, in series [5], the OD amounted to 100 mg/kg.
Molecule `CN(C)CCNC(=O)c1cccc2c(-c3ccccc3)ccnc12` showed a pKa in series [1] of 3.04. The Log K in series [2] was 4.73 and 4.77. In series [3], this molecule yielded a concentration for half-maximal inhibition (IC50) of 14700 nM. In series [4], this molecule gave an ILS max of less than 20%. The OD in series [5] amounted to 150 mg/kg.
